ChEMBL document CHEMBL1772965, “Analogues and derivatives of oncrasin-1, a novel inhibitor of the C-terminal domain of RNA polymerase II and their antitumor activities” (J Med Chem, 2011)
The source made the active and inactive calls. No cut-off for these calls is given here.

What was measured:
[1] = Cytotoxicity against mutant K-ras-transformed human T29Kt1 cells assessed as cell viability after 3 days by sulforhodamine B assay; assay type: functional, cell-based; details: T29Kt1, 72 h
Procedure, shortened: (§1)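 Monolayer cultures were grown in RPMI-1640 or DMEM with 10% heat-inactivated fetal calf serum and penicillin/streptomycin, at 37°C and 5% CO2. Cells were exposed for 3 days to compound from 10−4.5 M (31.6 μM) down to 10−8 M (10 nM), with 1% DMSO as the control. Viability was read by sulforhodamine B. IC50 was the dose halving surviving cells versus control, run in quadruplicate and repeated at least three times.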

[2] = Cytotoxicity against human T29 cells assessed as cell viability after 3 days by sulforhodamine B assay; assay type: cell-based; details: T29, 72 h; procedure, shortened: as §1
NCI-H460 [3] = assay: Cytotoxicity against human H460 cells assessed as cell viability after 3 days by sulforhodamine B assay; assay type: functional, cell-based; details: NCI-H460, 72 h; procedure, shortened: as §1
[4] = Stability of compound at pH 4; assay type: physicochemical; details: buffer
[5] = Stability of compound at pH 6; assay type: physicochemical; details: buffer
[6] = Stability of compound at pH 7.4; assay type: physicochemical; details: buffer
[7] = Stability of compound at pH 9; assay type: physicochemical; details: buffer
[8] = Stability of compound at pH 2; assay type: physicochemical; details: buffer
NCI-H157 [9] = assay: Antitumor activity against human NCI-H157 cells assessed as cell viability after 3 days by sulforhodamine B assay; assay type: functional, cell-based; details: NCI-H157, 72 h; procedure, shortened: as §1
NCI-H460 [10] = assay: Antitumor activity against human H460 cells assessed as cell viability after 3 days by sulforhodamine B assay; assay type: functional, cell-based; details: for IC50: NCI-H460, 72 h; procedure, shortened: as §1
[11] = (§2) Antitumor activity against human H1299 cells assessed as cell viability after 3 days by sulforhodamine B assay; assay type: functional, cell-based; details: NCI-H1299, 72 h; procedure, shortened: as §1
[12] = (§3) Antitumor activity against human NCI-H322 cells assessed as cell viability after 3 days by sulforhodamine B assay; assay type: functional, cell-based; details: NCI-H322, 72 h; procedure, shortened: as §1
NCI-H157 [13] = assay: Inhibition of RNA pol2 CTD phosphorylation in human NCI-H157 cells at 1 uM after 12 hrs by Western blot analysis; assay type: cell-based
Procedure, shortened: (§4)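 Cells were treated with 1 μM compound for 12 h and then analysed by Western blot. Phospho-CTD was detected with the H5 antibody (diluted 1:1000), and β-actin (1:1000) served as the loading reference.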

H460 = assay: Inhibition of RNA pol2 CTD phosphorylation in human H460 cells at 1 uM after 12 hrs by Western blot analysis; assay type: cell-based; procedure, shortened: as §4
H1299 = assay: Inhibition of RNA pol2 CTD phosphorylation in human H1299 cells at 1 uM after 12 hrs by Western blot analysis; assay type: cell-based; procedure, shortened: as §4
NCI-H322 [14] = assay: Inhibition of RNA pol2 CTD phosphorylation in human NCI-H322 cells at 1 uM after 12 hrs by Western blot analysis; assay type: cell-based; procedure, shortened: as §4
NCI-H1299 = assay: as §2; assay type: functional, cell-based; procedure, shortened: as §1
NCI-H322 [15] = assay: as §3; assay type: functional, cell-based; procedure, shortened: as §1

| SMILES | Stability [4] | Stability [5] | Stability [6] | Stability [7] | Stability [8] | IC50 (NCI-H157 [9]) | IC50 (NCI-H460 [10]) | IC50 [1] | IC50 [2] | IC50 (NCI-H460 [3]) | IC50 [11] | IC50 [12] | inhibition (NCI-H157 [13]) | inhibition (H460) | inhibition (H1299) | inhibition (NCI-H322 [14]) | Activity (NCI-H460 [10]) | Activity (NCI-H1299) | Activity (NCI-H322 [15]) |
| --- | --- | --- | --- | --- | --- | --- | --- | --- | --- | --- | --- | --- | --- | --- | --- | --- | --- | --- | --- |
| OCc1cn(Cc2ccc(Cl)cc2)c2ccc(F)cc12 | Stable | Stable | Stable | Stable | Unstable | – | – | 80 nM | 8120 nM | 30 nM | – | – | – | – | – | – | – | – | – |
| OCc1cn(Cc2ccc(Br)cc2)c2ccccc12 | Stable | Stable | Stable | Stable | Unstable | – | – | 390 nM | > 31600 nM | 31 nM | – | – | – | – | – | – | – | – | – |
| OCc1cn(Cc2ccc(Br)c(Br)c2)c2ccccc12 | Stable | Stable | Stable | Stable | Unstable | – | – | 100 nM | > 31600 nM | 50 nM | – | – | – | – | – | – | – | – | – |
| COc1ccc(Cn2cc(CO)c3ccccc32)cc1 | Stable | Stable | Stable | Stable | Unstable | – | – | 63 nM | > 31600 nM | 79 nM | – | – | – | – | – | – | – | – | – |
| OCc1cn(Cc2cccc(Br)c2)c2ccccc12 | Stable | Stable | Stable | Stable | Unstable | – | – | 32 nM | > 31600 nM | 28 nM | – | – | – | – | – | – | – | – | – |
| OCc1cn(Cc2ccccc2Cl)c2ccccc12 | Stable | Stable | Stable | Stable | Unstable | – | – | 2510 nM | > 31600 nM | 100 nM | – | – | – | – | – | – | – | – | – |
| OCc1cn(Cc2cccc(F)c2)c2ccc(Cl)cc12 | Stable | Stable | Stable | Stable | Unstable | ≤ 200 nM | ≤ 200 nM | 160 nM | 10000 nM | 70 nM | ≥ 13000 nM | ≥ 13000 nM | Active | Active | inactive | inactive | – | – | – |
| OCc1cn(Cc2ccccc2)c2ccccc12 | Stable | Stable | Stable | Stable | Unstable | – | – | 30 nM | 14500 nM | 112 nM | – | – | – | – | – | – | – | – | – |
| OCc1cn(Cc2ccc(Cl)cc2)c2ccc(Cl)cc12 | Stable | Stable | Stable | Stable | Unstable | – | – | 13000 nM | > 31600 nM | 5750 nM | – | – | – | – | – | – | – | – | – |
| OCc1cn(Cc2ccc(C(F)(F)F)cc2)c2ccccc12 | Stable | Stable | Stable | Stable | Unstable | – | – | 1250 nM | > 31600 nM | 1250 nM | – | – | – | – | – | – | – | – | – |
| Cc1cccc(Cn2cc(CO)c3ccccc32)c1 | Stable | Stable | Stable | Stable | Unstable | – | – | 1000 nM | > 31600 nM | 31 nM | – | – | – | – | – | – | – | – | – |
| Cc1ccc(Cn2cc(CO)c3ccccc32)cc1 | Stable | Stable | Stable | Stable | Unstable | – | – | 150 nM | > 31600 nM | 31 nM | – | – | – | – | – | – | – | – | – |
| O=[N+]([O-])c1ccc(Cn2cc(CO)c3ccccc32)cc1 | Stable | Stable | Stable | Stable | Unstable | – | – | 150 nM | > 31600 nM | 79 nM | – | – | – | – | – | – | – | – | – |
| OCc1cn(Cc2cccc(F)c2)c2ccccc12 | Stable | Stable | Stable | Stable | Unstable | – | – | 20 nM | > 31600 nM | 40 nM | – | – | – | – | – | – | – | – | – |
| O=[N+]([O-])c1cccc(Cn2cc(CO)c3ccccc32)c1 | Stable | Stable | Stable | Stable | Unstable | – | – | 390 nM | > 31600 nM | 39 nM | – | – | – | – | – | – | – | – | – |

The next lines start with results.

| Stability [4] | Stability [5] | Stability [6] | Stability [7] | Stability [8] | IC50 (NCI-H157 [9]) | IC50 (NCI-H460 [10]) | SMILES | IC50 [1] | IC50 [2] | IC50 (NCI-H460 [3]) | IC50 [11] | IC50 [12] | inhibition (NCI-H157 [13]) | inhibition (H460) | inhibition (H1299) | inhibition (NCI-H322 [14]) | Activity (NCI-H460 [10]) | Activity (NCI-H1299) | Activity (NCI-H322 [15]) |
| --- | --- | --- | --- | --- | --- | --- | --- | --- | --- | --- | --- | --- | --- | --- | --- | --- | --- | --- | --- |
| Stable | Stable | Stable | Stable | Unstable | – | – | OCc1cn(Cc2ccc(Cl)cc2Cl)c2ccccc12 | 1580 nM | > 31600 nM | 79 nM | – | – | – | – | – | – | – | – | – |
| Stable | Stable | Stable | Stable | Unstable | – | – | COc1ccc2c(c1)c(CO)cn2Cc1ccc(Cl)cc1 | 12500 nM | > 31600 nM | 1510 nM | – | – | – | – | – | – | – | – | – |
| Stable | Stable | Stable | Stable | Unstable | – | – | OCc1cn(Cc2ccc(Cl)cc2)c2cc(F)ccc12 | 1000 nM | > 31600 nM | 450 nM | – | – | – | – | – | – | – | – | – |
| Stable | Stable | Stable | Stable | Unstable | – | – | Cn1cc(CO)c2cc(F)ccc21 | 13800 nM | > 31600 nM | 16900 nM | – | – | – | – | – | – | – | – | – |
| Stable | Stable | Stable | Stable | Unstable | – | – | OCc1cn(Cc2cccc(I)c2)c2ccccc12 | 20 nM | > 31600 nM | 100 nM | – | – | – | – | – | – | – | – | – |
| Stable | Stable | Stable | Stable | Unstable | – | – | OCc1cn(Cc2ccc(F)cc2)c2ccccc12 | 30 nM | 17000 nM | 118 nM | – | – | – | – | – | – | – | – | – |
| Stable | Stable | Stable | Stable | Unstable | ≤ 200 nM | ≤ 200 nM | OCc1cn(Cc2ccc(Cl)cc2)c2ccccc12 | 79 nM | > 31600 nM | 16 nM | – | – | Dose-dependent effect | Active | inactive | inactive | Dose-dependent effect | Dose-dependent effect | Dose-dependent effect |
| Stable | Stable | Stable | Stable | Unstable | – | – | OCc1cn(Cc2ccc(Cl)c(Cl)c2)c2ccccc12 | 310 nM | > 31600 nM | 31 nM | – | – | – | – | – | – | – | – | – |
| Stable | Stable | Stable | Stable | Unstable | – | – | Cc1ccc(Cn2cc(CO)c3cc(F)ccc32)cc1 | 30 nM | 11700 nM | 10 nM | – | – | – | – | – | – | – | – | – |
| Stable | Stable | Stable | Stable | Unstable | ≤ 200 nM | ≤ 200 nM | OCc1cn(Cc2cccc(Cl)c2)c2ccccc12 | 160 nM | > 31600 nM | 19 nM | – | – | Dose-dependent effect | Active | inactive | inactive | Dose-dependent effect | Dose-dependent effect | Dose-dependent effect |
